pIC50: −log10 of the molar value. The source made the active and inactive calls. The rule behind the calls is not given here.

One may read the inhibition as how much of the control response was suppressed. In general, pIC50 refers to the negative decadic logarithm of the IC50, by convention in mol/L.

The target of one experiment is T1, NAD-dependent protein deacetylase sirtuin-2 (Homo sapiens) (UniProt Q8IXJ6).
T1 sequence (whole entry): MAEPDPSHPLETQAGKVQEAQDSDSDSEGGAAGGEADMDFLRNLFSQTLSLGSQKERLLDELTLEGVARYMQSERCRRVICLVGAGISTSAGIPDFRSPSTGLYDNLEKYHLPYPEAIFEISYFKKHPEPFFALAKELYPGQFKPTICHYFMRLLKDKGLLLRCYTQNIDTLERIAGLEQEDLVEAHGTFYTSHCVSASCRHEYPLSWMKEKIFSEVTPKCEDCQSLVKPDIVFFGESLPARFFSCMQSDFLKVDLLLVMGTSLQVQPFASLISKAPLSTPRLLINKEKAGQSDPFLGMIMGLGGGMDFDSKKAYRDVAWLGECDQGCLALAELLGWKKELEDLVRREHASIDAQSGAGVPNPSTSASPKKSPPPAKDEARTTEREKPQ
As to the kind of experiment: Inhibition of SIRT2 using RSTGGK(Ac)APRKQ as substrate assessed as inhibition of [14C]nicotinamide release at 200 uM after 1h by TLC. In short, it runs like this:
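Recombinant GST-SIRT2 started the reaction with [carbonyl-14C]NAD+ (43.2 nCi) and acetylated peptide RSTGGK(Ac)APRKQ (196 μM). Buffer was HDAC assay buffer plus 1 mg/mL BSA, with compound at 200 μM final in DMSO. Incubated 1 h at 37 °C. The whole mixture was run on silica TLC in ethanol/2.5 M ammonium acetate (80:20), exposed overnight to X-ray film, and [14C]nicotinamide quantified by densitometry.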
Turning to `CCCCCC1CC(=O)c2cc(Cl)cc(Br)c2O1` (racemic), the inhibition is 66%.

Another experiment addresses T1, NAD-dependent protein deacetylase sirtuin-2 (Homo sapiens). As to the kind of experiment: Inhibition of human recombinant GST-tagged SIRT2 preincubated at 200 uM for 5 mins measured after 1 hr by Fluor de Lys-based fluorescence assay. In short, it runs like this:
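GST-SIRT2 assay with Fluor de Lys KI179 substrate at 0.7 Km (Km 198 μM) and NAD+ at 0.9 Km (Km 547 μM), in HDAC buffer with 1 mg/mL BSA. Substrate, NAD+ and compound (200 μM, DMSO) were preincubated 5 min at RT, then enzyme added for 1 h at 37 °C. Developer plus nicotinamide (2 mM) was added for 45 min at 37 °C. Read at ex 355/em 460 nm; n = 3, SD.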
Turning to `CCCCCCCC1CC(=O)c2cc(Cl)cc(Br)c2O1` (racemic), the inhibition is 57%.

As to `CCCCCC1CC(=O)c2ccc(F)cc2O1` (racemic), the inhibition came to 18%.

With `Cc1ccc(S(=O)(=O)n2cc(CCC3CC(=O)c4cc(Cl)cc(Br)c4O3)c3ccccc32)cc1` (racemic), the inhibition was determined as 27%.

In the case of `CCCCCC1CCc2cc(Cl)cc(Br)c2O1` (centres undefined), the inhibition is 38%.

On to `CCCCCC1CC(=O)c2cc(Cl)ccc2O1` (racemic), for which the inhibition amounted to 55%.

With `O=c1cc(-c2ccccc2)oc2c(Br)cc(Cl)cc12`, the inhibition was determined as 20%.

`CCCCCC1C=Cc2cc(Cl)cc(Br)c2O1` (centres undefined): the inhibition amounted to 38%.

On to `CCCCCC1CC(O)c2cc(Cl)cc(Br)c2O1` (mixture of isomers), for which the inhibition is 31%.

Regarding `CCCCC[C@@H]1CC(=O)c2cc(Cl)cc(Br)c2O1`, the inhibition is 70%.

On to `CCCCCC1CC(=O)c2cc([N+](=O)[O-])ccc2O1` (racemic), for which the inhibition stood at 58%.

Take `CCCCCC1CC(=O)c2cc(F)cc(F)c2O1` (racemic): the inhibition was found to be 30%.

As for `CC(C)C1CC(=O)c2cc(Cl)cc(Br)c2O1` (racemic), the inhibition is 52%.

`CCCCCC1CC(=O)c2cccc(Br)c2O1` (racemic): the inhibition was 28%.

For the molecule `CCCCCC1CC(=O)c2cc(C)cc(C)c2O1` (racemic), the inhibition amounted to 83%.

On to `CCCCCC1CC(=O)c2cc(OC)ccc2O1` (racemic), for which the inhibition is 20%.

Turning to `CCCCC[C@H]1CC(=O)c2cc(Cl)cc(Br)c2O1`, the inhibition came out at 91%.

In the case of `O=C1CC(CCc2c[nH]c3ccccc23)Oc2c(Br)cc(Cl)cc21` (racemic), the inhibition stood at 53%.

As for `CCCCCC1CC(=O)c2cc(Br)cc(Br)c2O1` (racemic), the inhibition was 92%.

For the molecule `O=C1CC(CCc2ccccc2)Oc2c(Br)cc(Cl)cc21` (racemic), the inhibition was determined as 81%.

In the case of `CCCCCC1CC(=O)c2cc(Cl)cc(Br)c2O1` (racemic), the inhibition was found to be 88%.

`CCCC1CC(=O)c2cc(Cl)cc(Br)c2O1` (racemic): the inhibition is 76%.

Consider `CCCCCc1cc(=O)c2cc(Cl)cc(Br)c2o1`, for which the inhibition came to 82%.

Turning to `CCCCCC1CC(=O)c2ccccc2O1` (racemic), the inhibition was 4.9%.

For a further experiment, the target named is T2, NAD-dependent protein deacetylase sirtuin-3, mitochondrial (Homo sapiens) (UniProt Q9NTG7).
T2 sequence (whole entry): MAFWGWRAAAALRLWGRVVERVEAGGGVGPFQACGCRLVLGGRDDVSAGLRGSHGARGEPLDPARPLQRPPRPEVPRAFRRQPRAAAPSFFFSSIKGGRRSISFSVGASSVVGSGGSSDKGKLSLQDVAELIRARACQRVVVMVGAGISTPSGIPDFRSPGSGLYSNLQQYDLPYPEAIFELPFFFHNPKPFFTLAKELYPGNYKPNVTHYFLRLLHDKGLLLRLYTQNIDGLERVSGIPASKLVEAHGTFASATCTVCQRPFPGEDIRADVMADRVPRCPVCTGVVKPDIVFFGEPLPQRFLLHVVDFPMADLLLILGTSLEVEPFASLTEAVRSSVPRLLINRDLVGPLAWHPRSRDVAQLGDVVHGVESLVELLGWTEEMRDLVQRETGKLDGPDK
Put plainly: Inhibition of recombinant His-tagged SIRT3 preincubated at 200 uM for 5 mins measured after 1hr by Fluor de Lys-based fluorescence assay. In short, it runs like this: (§1)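 Fluor de Lys assay with compound at 200 μM in DMSO. […] Substrate was used at 0.7 Km and NAD+ at 0.9 Km. Preincubated 5 min at RT, then enzyme for 1 h at 37 °C, then developer/nicotinamide for 45 min at 37 °C. Read at ex 355/em 460 nm.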
Turning to `CCCCC[C@@H]1CC(=O)c2cc(Cl)cc(Br)c2O1`, the inhibition is less than 10%.

Take `CCCCCC1CC(=O)c2cc(C)cc(C)c2O1` (racemic): the inhibition was less than 10%.

Regarding `CCCCC[C@H]1CC(=O)c2cc(Cl)cc(Br)c2O1`, the inhibition was less than 10%.

For `CCCCCC1CC(=O)c2cc(Br)cc(Br)c2O1` (racemic), the inhibition was less than 10%.

As to `O=C1CC(CCc2ccccc2)Oc2c(Br)cc(Cl)cc21` (racemic), the inhibition was determined as 16%.

On to `CCCCCC1CC(=O)c2cc(Cl)cc(Br)c2O1` (racemic), for which the inhibition is less than 10%.

For `CCCC1CC(=O)c2cc(Cl)cc(Br)c2O1` (racemic), the inhibition was less than 10%.

Consider `CCCCCc1cc(=O)c2cc(Cl)cc(Br)c2o1`, for which the inhibition was less than 10%.

Another experiment addresses T1, NAD-dependent protein deacetylase sirtuin-2 (Homo sapiens). As to the kind of experiment: Inhibition of human SIRT2 assessed as inhibition of deacetylation of rat stem cell acetylated alpha-tubulin at 200 uM after 30 to 60 mins by Western blot analysis. In short, it runs like this:
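Acetylated α-tubulin (0.5 μg) isolated from rat stem cells was incubated with recombinant GST-SIRT2, NAD+ (500 μM) and compound (200 μM final, DMSO vehicle) in SIRT assay buffer for 30 or 60 min at 37 °C. Samples were resolved on 10% SDS-PAGE and blotted to nitrocellulose. Probed with anti-acetylated tubulin mAb 6-11B-1 (1:8000, 2 h, RT), then HRP anti-mouse secondary (1:50000, 2 h).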
For the molecule `CCCCCC1CC(=O)c2cc(Cl)cc(Br)c2O1` (racemic), the inhibition result was “Active”.

For the next experiment, the target named is T3, NAD-dependent protein deacetylase sirtuin-1 (Homo sapiens) (UniProt Q96EB6).
T3 sequence (whole entry): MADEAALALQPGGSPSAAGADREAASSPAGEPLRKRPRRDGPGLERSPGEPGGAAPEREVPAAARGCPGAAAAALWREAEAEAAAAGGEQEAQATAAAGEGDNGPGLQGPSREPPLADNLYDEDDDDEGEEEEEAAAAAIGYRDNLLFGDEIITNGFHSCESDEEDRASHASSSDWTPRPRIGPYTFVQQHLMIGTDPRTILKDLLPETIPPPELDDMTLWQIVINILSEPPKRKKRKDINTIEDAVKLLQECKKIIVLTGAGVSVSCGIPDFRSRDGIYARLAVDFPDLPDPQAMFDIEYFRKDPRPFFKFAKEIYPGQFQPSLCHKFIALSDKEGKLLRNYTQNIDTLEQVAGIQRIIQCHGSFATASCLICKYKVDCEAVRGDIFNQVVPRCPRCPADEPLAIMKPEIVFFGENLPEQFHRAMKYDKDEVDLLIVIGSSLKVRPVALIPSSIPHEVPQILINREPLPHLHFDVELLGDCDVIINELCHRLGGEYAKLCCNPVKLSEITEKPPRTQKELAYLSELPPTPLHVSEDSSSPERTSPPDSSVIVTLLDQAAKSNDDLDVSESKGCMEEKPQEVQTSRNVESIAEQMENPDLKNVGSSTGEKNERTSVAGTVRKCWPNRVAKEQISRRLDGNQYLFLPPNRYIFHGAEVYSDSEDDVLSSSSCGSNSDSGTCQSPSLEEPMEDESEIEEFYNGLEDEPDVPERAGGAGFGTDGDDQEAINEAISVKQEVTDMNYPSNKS
As to the kind of experiment: Inhibition of recombinant GST-tagged SIRT1 preincubated at 200 uM for 5 mins measured after 1hr by Fluor de Lys-based fluorescence assay. In short, it runs like this:
as §1
With `CCCCC[C@@H]1CC(=O)c2cc(Cl)cc(Br)c2O1`, the inhibition is less than 10%.

On to `CCCCCC1CC(=O)c2cc(C)cc(C)c2O1` (racemic), for which the inhibition was less than 10%.

As for `CCCCC[C@H]1CC(=O)c2cc(Cl)cc(Br)c2O1`, the inhibition was less than 10%.

On to `CCCCCC1CC(=O)c2cc(Br)cc(Br)c2O1` (racemic), for which the inhibition is less than 10%.

As to `O=C1CC(CCc2ccccc2)Oc2c(Br)cc(Cl)cc21` (racemic), the inhibition was less than 10%.

Take `CCCCCC1CC(=O)c2cc(Cl)cc(Br)c2O1` (racemic): the inhibition is less than 10%.

In the case of `CCCC1CC(=O)c2cc(Cl)cc(Br)c2O1` (racemic), the inhibition is less than 10%.

As for `CCCCCc1cc(=O)c2cc(Cl)cc(Br)c2o1`, the inhibition is less than 10%.

For a further experiment, the target named is T4, NAD-dependent protein deacetylase sirtuin-2 (Homo sapiens, UniProt Q8IXJ6).
T4 sequence (Q8IXJ6 whole entry): T1 sequence (whole entry)
As to the kind of experiment: Inhibition of human recombinant GST-tagged SIRT2 preincubated for 5 mins measured after 1 hr by Fluor de Lys-based fluorescence assay. In short, it runs like this:
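Fluorogenic GST-SIRT2 assay using KI179 at 0.7 Km and NAD+ at 0.9 Km, in BSA-supplemented HDAC buffer. Compound, substrate and NAD+ were preincubated 5 min at RT, then enzyme added for 1 h at 37 °C, followed by developer/nicotinamide for 45 min at 37 °C. Fluorescence read at 355/460 nm.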
Consider `CCCCC[C@@H]1CC(=O)c2cc(Cl)cc(Br)c2O1`, for which the pIC50 was 5.35.

`CCCCCC1CC(=O)c2cc(C)cc(C)c2O1` (racemic): the pIC50 is 5.21.

Regarding `CCCCC[C@H]1CC(=O)c2cc(Cl)cc(Br)c2O1`, the negative-log IC50 (pIC50) is 5.82.

On to `CCCCCC1CC(=O)c2cc(Br)cc(Br)c2O1` (racemic), for which the pIC50 was 5.82.

With `O=C1CC(CCc2ccccc2)Oc2c(Br)cc(Cl)cc21` (racemic), the negative-log IC50 (pIC50) was 5.17.

Take `CCCCCC1CC(=O)c2cc(Cl)cc(Br)c2O1` (racemic): the pIC50 is 5.37.

Consider `CCCC1CC(=O)c2cc(Cl)cc(Br)c2O1` (racemic), for which the negative-log IC50 (pIC50) is 4.97.

For `CCCCCc1cc(=O)c2cc(Cl)cc(Br)c2o1`, the negative-log IC50 (pIC50) is 5.26.

(Values after ChEMBL document CHEMBL2163190, “Synthesis and evaluation of substituted chroman-4-one and chromone derivatives as sirtuin 2-selective inhibitors” (J Med Chem, 2012).)
